LYPLA1 inh = LYPLA1 (human) inhibition in PME1 counter-screen; O75608; inhibition, % at 5.9 µM; recombinant LYPLA1, FP-Rh probe fluorescence polarization; 320,000 compounds, 0.16% hits;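 active = inhibition above the mean of all tested compounds plus 3 SD, set per campaign, cut at about 14% in these data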;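 note: inhibitors block serine hydrolase probe labeling of LYPLA1 so polarization falls; 0% = enzyme with DMSO and 100% = wells lacking LYPLA1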
Target sequence (O75608 whole entry, looked up): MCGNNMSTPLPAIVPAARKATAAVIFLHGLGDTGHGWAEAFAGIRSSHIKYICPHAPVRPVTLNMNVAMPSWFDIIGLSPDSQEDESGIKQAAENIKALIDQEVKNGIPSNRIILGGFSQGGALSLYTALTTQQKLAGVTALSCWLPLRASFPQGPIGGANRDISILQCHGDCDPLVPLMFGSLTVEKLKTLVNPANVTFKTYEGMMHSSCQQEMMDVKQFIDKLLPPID
proCasp3 act = activators of human procaspase-3 | activation, % at 8.5 µM | 330,000 compounds, 0.11% hits | AID 463141 | recombinant procaspase-3 D3A, Ac-DEVD-pNA absorbance 405 nm | P42574;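 active = activation above the mean of all tested compounds plus 3 SD, cut at about 21% in these data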;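 note: 0% = DMSO alone and 100% = DMSO wells spiked with extra 5 µM PC-3 D3A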
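Assay system – Procaspase-3 D3A mutant, all three cleavage aspartates alanine · Controls – DMSO-only low control, 5 µM PC-3 D3A high control · Schedule – 1 h compound preincubation, 2 h substrate hydrolysis at 25 °C · Signal – 405 nm absorbance of p-nitroaniline, reads at 0 and 120 min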
PREPL inhibitor = inhibits the human prolyl oligopeptidase-like enzyme; Q4J6C6; recombinant PREPL, fluorescence polarization activity-based probe; inhibition, % at 5.96 µM; 320,000 compounds, 0.68% hits; AID 2751;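 note: 0% = enzyme with DMSO and 100% = wells lacking enzyme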
LYPLA2 counter = counter-screen for PME1 inhibitors: inhibitors of human LYPLA2. 320,000 compounds, 0.38% hits. O95372. inhibition, % at 5.9 µM. recombinant LYPLA2, FP-Rh probe fluorescence polarization. AID 2177;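 active = inhibition above the screen-wide mean plus 3 SD, limit set per campaign, cut at about 26% in these data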;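 note: 0% = LYPLA2 with DMSO and 100% = wells lacking LYPLA2 enzyme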
Target sequence (O95372 whole entry, looked up): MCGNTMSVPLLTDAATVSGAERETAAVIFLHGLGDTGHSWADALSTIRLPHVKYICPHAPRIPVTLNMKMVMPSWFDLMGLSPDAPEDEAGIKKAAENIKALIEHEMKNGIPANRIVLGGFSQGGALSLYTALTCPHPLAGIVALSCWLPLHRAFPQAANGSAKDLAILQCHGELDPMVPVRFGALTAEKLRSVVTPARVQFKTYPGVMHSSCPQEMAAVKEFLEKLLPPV
procasp7 counter = activates human procaspase-7, counter-screen for procaspase-3 activators | recombinant procaspase-7, Ac-DEVD-pNA absorbance 405 nm; D23A/D198A/D206A triple mutant, cannot self-cleave; scale: DMSO 0, 5 µM enzyme 100 | 330,000 compounds, 0.093% hits | activation, % at 8.5 µM | AID 463210 | P55210;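 active = percent activation above the screen-wide mean plus 3 SD, cut at about 25% in these data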
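signal = Epi-absorbance of released pNA at 405 nm, two timepoints | assay system = Uncleavable procaspase-7 mutant enzyme | reagent = Ac-DEVD-pNA substrate, 400 µM as added | times = 1 h enzyme–compound preincubation and 2 h substrate reaction, both 25 °C | benchmarks = low DMSO alone, high DMSO plus 5 µM PC-7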
LYPLA2 confirm = LYPLA2 (human) inhibition, confirmation counter-screen; shares compounds with LYPLA2 counter; recombinant LYPLA2, FP-Rh probe fluorescence polarization; inhibition, % at 5.9 µM; 1,100 compounds, 72% hits;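 active = mean inhibition across replicates above the hit cutoff set in the primary screen, cut at about 26% in these data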;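 note: blocked labeling of the enzyme by serine hydrolase FP-Rh probe lowers polarization; 0% = enzyme with DMSO and 100% = wells lacking LYPLA2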
LYPLA2 gel ABPP = LYPLA2 (human) inhibition, late stage results; shares compounds with LYPLA2 counter; rhLYPLA2 in mouse brain proteome, gel ABPP FP-Rh; inhibition, % at 20 µM; 150 compounds, 30% hits; AID 652029;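 active = inhibition of LYPLA2 enzyme probe labeling above about 50%, limit read from the data; inactive = inhibition below that limit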;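 note: loss of FP-Rh probe labeling of the LYPLA2 gel band measured as band density; 0% = DMSO only control band and 100% = blank gel background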
PREPL confirm = human PREPL inhibition, confirmation. shares compounds with PREPL inhibitor. recombinant PREPL, fluorescence polarization activity probe. inhibition, % at 5.96 µM. 2,000 compounds, 67% hits. AID 2803;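 note: 0% = protein with DMSO and 100% = wells lacking protein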
Starred values were filed as active, the others as inactive; x = not tested or not shown. Rows were chosen to be rich in hits. Some 1% of all compounds tested hit in one or more screens of this group. Cut-off read from the data, not from the text of the source, unless noted: active = inhibition above about 43%; inactive = the rest.

SMILES	LYPLA1 inh	proCasp3 act	PREPL inhibitor	LYPLA2 counter	procasp7 counter	LYPLA2 confirm	PREPL confirm	others
Cc1nn(-c2ccccc2)c(C)c1NC(=O)c1cccs1	2	-4	7	0	12	x	x
O=C(CCCN1C(=O)c2cccc3cccc(c23)C1=O)N1CCN(c2ccccc2)CC1	6	-4	-138	37*	-8	40*	x
Cn1c(SCc2cccnc2)nc2c(c1=O)SCC2	-1	-2	1	-2	7	x	x
COc1cc(C(=O)N2CCN(C(=O)c3cc(-c4ccc(Br)cc4)n[nH]3)CC2)cc(OC)c1OC	-3	7	22	28*	-2	32*	x
C=CCC[C@H](Cc1ccc(F)cc1)C(=O)OC[C@H](C)NC(=O)[C@H](CC=C)CC(=O)NCCO	x	4	10	x	4	x	x
Cc1ccc(S(=O)(=O)NCc2ccc(C(=O)N3CCCC3)cc2)cc1	-3	-8	-7	-10	9	x	x
O=C(CCCN1CCC(O)(c2ccc(Br)cc2)CC1)c1ccc(F)cc1	2	4	5	18	7	x	x
COc1ccc(N2CCN(C(=O)C3CCN(S(=O)(=O)c4cccs4)CC3)CC2)cc1	0	-2	3	43*	6	52*	x	LYPLA2 gel ABPP=37
O=C(Oc1ccc2ccc(=O)oc2c1)c1cccs1	-1	-12	45*	7	-3	x	60*
COc1ccc(/C=N/Nc2nc3ccccc3[nH]2)cc1OC	8	-3	21	9	2	x	x
COc1ccc(NC(=S)N2CCN(c3ccc([N+](=O)[O-])cc3)CC2)cc1OC	14	-13	47*	36*	-14	29*	49*
COC(=O)c1cc(C)cc(=O)o1	-1	6	-1	4	5	x	x
Cc1cccc(C2CC(c3ccc(Cl)cc3)Nc3nc(N)nn32)c1 (stereo not given)	4	-2	52*	8	-2	x	52*
O=C(C1CCN(c2ncnc3c2nc2n3CCCCC2)CC1)N1CCN(c2cccc(Cl)c2)CC1	6	2	49*	34*	-6	26*	47*
O=C(N/N=C/c1cn(CCOc2ccccc2)c2ccccc12)c1ccncc1	3	-12	54*	29*	-7	21	43
Cc1ccccc1Cn1c(=O)n(CC2CCC(C(=O)NCCc3ccccc3)CC2)c(=O)c2ccccc21 (stereo not given)	-3	1	1	-9	-4	x	x
O=C(NCCC1=CCCCC1)C1CCN(S(=O)(=O)c2ccccc2)CC1	0	0	0	28*	5	0	x
COc1ccc2c(c1)CCc1cc(C(=O)N3CCN(c4ccc(N5CCOCC5)nn4)CC3)sc1-2	0	7	53*	59*	1	60*	56*	LYPLA2 gel ABPP=23
O=C(NCCNC(=O)c1cc(OCC(F)(F)F)ccc1OCC(F)(F)F)Nc1ccc(OC(F)(F)F)cc1	11	4	7	26*	-1	35*	x
CC1=Nc2nc(N3CCCCCC3)c(C#N)c3c4c(nc(c23)N1)N(c1ccc2ccccc2c1)C(=O)C4	-4	10	63*	5	6	x	61*
Cc1c(Cl)cccc1NC(=O)Nc1c(C)n(C)n(-c2ccccc2)c1=O	2	-3	3	4	-10	x	x
O=C(CN1C(=O)c2cccc3cccc(c23)C1=O)N1CCOCC1	3	3	-2	6	4	x	x
CS(=O)(=O)C1=NN2C(=N)/C(=C\c3ccc(OC(=O)c4ccco4)cc3)C(=O)N=C2S1	-2	6	30	4	-13	x	x
